The text below walks through data of ChEMBL document CHEMBL2396514, “Optimization of novel nipecotic bis(amide) inhibitors of the Rho/MKL1/SRF transcriptional pathway as potential anti-metastasis agents” (Bioorg Med Chem Lett, 2013).

Values after ≈ are worked out from the molar mass of the structure shown.

By IC50 is commonly meant the concentration needed to halve the response being measured. Read a high IC50 as a need for much substance. By inhibition is commonly meant the drop in the measured response relative to a control, in per cent. The low end stands for little suppression, the high end for strong suppression.

For series [1], the system named is PC-3. Put plainly: Antimetastatic activity against human PC3 cells after 24 hrs by scratch wound assay. The series is classed as functional, cell-based. The following applies: PC-3, 24 h. The method, boiled down: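 PC-3 cells (5.0×10^5) were grown to confluence in DMEM with 10% FBS and scratched after 24 h. Medium was switched to DMEM with 0.5% FBS containing compound at various concentrations or 0.1% DMSO. Wounds were imaged at 0 h, then fixed (10% formalin) and crystal-violet stained at 24 h. Migration = initial minus 24 h wound area, normalized to DMSO. IC50 was taken from dose-response curves.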

In series [2] the test system is PC-3. As to the kind of experiment: Antimetastatic activity against human PC3 cells at 10 uM after 24 hrs by scratch wound assay. The note with it: PC-3, 24 h. The class given is functional. The method, boiled down:
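Confluent PC-3 monolayers (5.0×10^5 cells plated, DMEM with 10% FBS) were scratched 24 h after plating. Cells were then exposed to compound at 10 μM, or 0.1% DMSO, in DMEM with 0.5% FBS. Wounds were imaged at 0 h and after 24 h (formalin-fixed, crystal violet-stained). Wound-area closure was quantified and expressed as percent inhibition relative to DMSO control.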

A short description of series [3]: Cytotoxicity against human PC3 cells at 100 uM by WST1 assay. The note with it: read-out: INH. The series is classed as cell-based, PC-3. The method, boiled down:
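Read-out was inhibition of mitochondrial WST-1 reduction in PC-3 cells transiently transfected with an SRE.L luciferase reporter. Compound was tested at 100 μM. Values are the mean of n = 3 independent experiments.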
For orientation: Formazan colour is commonly taken as a measure of viable cells.

Series [4] can be described thus: Kinetic solubility of the compound. The following applies: read-out: Kinetic_solubility. The series is classed as physicochemical.
Series [5] can be described thus: Cytotoxicity against human SK-MEL-147 cells by WST1 assay. The class given is cell-based. The method, boiled down: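 WST-1 reduction was measured in SK-Mel-147 melanoma cells transiently transfected for the RhoC-SRE.L luciferase reporter assay.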
Series [6] concerns Mus musculus. Put plainly: Toxicity in mouse assessed as increase in liver weight at 10 to 100 mg/kg/day, ip administered for 5 days measured on day 8. The series is classed as organism-based. The arrangement: route intraperitoneal. The note with it: in vivo, 120 h. The method, boiled down: (§1)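 5-day tolerability study in mice, doses of 10, 20, 50 and 100 mg/kg/day given intraperitoneally, 3 mice per dose. Animals sacrificed on day 8, then body weight recorded, blood collected, and internal organs dissected, weighed and examined for abnormalities. Behaviour observed and survival tracked over the dosing period.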

In series [7] the test system is Mus musculus. As to the kind of experiment: Toxicity in mouse assessed as organism survival at 10 to 100 mg/kg/day, ip after 5 days. The series is classed as organism-based. The arrangement: route intraperitoneal. The following applies: in vivo, 120 h. The method, boiled down:
as §1

Turning to `O=C(Nc1ccc(Cl)cc1)C1CCCN(C(=O)c2cccc(-c3cccs3)c2)C1` (centres undefined), it took […] to reach half-maximal inhibition in the series with PC-3 [1] (IC50). 10 µM produced 70% inhibition in the series on PC-3 [2]. The cytotoxicity at 100 µM in series [3] came to 4%. The solubility kinetic in series [4] is 1.36 µg/mL (≈ 3.2 µM).

For `O=C(Nc1ccc(Cl)cc1)C1CCCN(C(=O)c2ccc(-c3ccco3)cc2)C1` (centres undefined), in series [3], the cytotoxicity at 100 µM came to 6%.

For `O=C(Nc1cccc(OCc2ccccn2)c1)C1CCCN(C(=O)c2cc(C(F)(F)F)cc(C(F)(F)F)c2)C1` (centres undefined), in series [3], the cytotoxicity at 100 µM is 15%.

For the compound `O=C(Nc1ccc(Cl)nc1)C1CCCN(C(=O)c2cc(C(F)(F)F)cc(C(F)(F)F)c2)C1` (centres undefined), the cytotoxicity at 100 µM in series [3] was found to be 25%.

With `O=C(Nc1ccc(Cl)cc1)C1CCCN(C(=O)c2cccc(-c3ccco3)c2)C1` (centres undefined), the Activity entry in series [5] is listed as “Non-toxic”; in the series with Mus musculus [6] it was “Toxic”; in the series on Mus musculus [7], “Non-toxic”. Moreover, in the series with PC-3 [1], the 50% inhibitory concentration (IC50) is 4.2 µM. Besides, testing at 10 µM with PC-3 [2] gave an inhibition of 70%. Besides, the solubility kinetic in series [4] was found to be 3.09 µg/mL (≈ 7.56 µM).

On to `O=C(Nc1ccc(Cl)cc1)C1CCCN(C(=O)c2cccc(-c3nccs3)c2)C1` (centres undefined), for which the cytotoxicity at 100 µM in series [3] amounted to 32%.

Take `Cc1nc(-c2cccc(C(=O)N3CCCC(C(=O)Nc4ccc(Cl)cc4)C3)c2)cs1` (centres undefined): in series [3], the cytotoxicity at 100 µM stood at 1%.

As to `CS(=O)(=O)Nc1cccc(C(=O)N2CCCC(C(=O)Nc3ccc(Cl)cc3)C2)c1` (centres undefined), the cytotoxicity at 100 µM in series [3] was determined as 3%.

With `CS(=O)(=O)c1cccc(C(=O)N2CCCC(C(=O)Nc3ccc(Cl)cc3)C2)c1` (centres undefined), the cytotoxicity at 100 µM in series [3] is 2%.

Take `CC(=O)Nc1cccc(C(=O)N2CCCC(C(=O)Nc3ccc(Cl)cc3)C2)c1` (centres undefined): in series [3], the cytotoxicity at 100 µM was 4%.

`O=C(Nc1cccc(Oc2ccccc2)c1)C1CCCN(C(=O)c2cc(C(F)(F)F)cc(C(F)(F)F)c2)C1` (centres undefined) came in with an inhibition at 10 µM in the series on PC-3 [2] below 30%. Moreover, the cytotoxicity at 100 µM in series [3] turned out to be 1%. Besides, the solubility kinetic in series [4] was 3.22 µg/mL (≈ 6 µM).

Regarding `O=C(Nc1cccc(Cc2ccccc2)c1)C1CCCN(C(=O)c2cc(C(F)(F)F)cc(C(F)(F)F)c2)C1` (centres undefined), in the series on PC-3 [2], the inhibition at 10 µM was below 30%. Moreover, the solubility kinetic in series [4] was determined as 1.89 µg/mL (≈ 3.54 µM).

In the series on PC-3 [2], `O=C(Nc1cccc(OCCc2ccccn2)c1)C1CCCN(C(=O)c2cc(C(F)(F)F)cc(C(F)(F)F)c2)C1` (centres undefined) came in with an inhibition at 10 µM below 30%. In addition, in series [3], the cytotoxicity at 100 µM turned out to be 5%.

`O=C(Nc1cccc(S(=O)(=O)N2CCCC2)c1)C1CCCN(C(=O)c2cc(C(F)(F)F)cc(C(F)(F)F)c2)C1` (centres undefined) came in with an inhibition at 10 µM in the series on PC-3 [2] below 30%.

In the case of `Cc1nc(-c2cccc(NC(=O)C3CCCN(C(=O)c4cc(C(F)(F)F)cc(C(F)(F)F)c4)C3)c2)cs1` (centres undefined), the inhibition at 10 µM in the series on PC-3 [2] is 42%. The cytotoxicity at 100 µM in series [3] came to 1%.

In the case of `C=Cc1cccc(NC(=O)C2CCCN(C(=O)c3cc(C(F)(F)F)cc(C(F)(F)F)c3)C2)c1` (centres undefined), the cytotoxicity at 100 µM in series [3] stood at 1%.

For the compound `O=C(Nc1cccc(-c2cnco2)c1)C1CCCN(C(=O)c2cc(C(F)(F)F)cc(C(F)(F)F)c2)C1` (centres undefined), in series [3], the cytotoxicity at 100 µM was 9%.

For the compound `O=C(Nc1cccc([N+](=O)[O-])c1)C1CCCN(C(=O)c2cc(C(F)(F)F)cc(C(F)(F)F)c2)C1` (centres undefined), in series [3], the cytotoxicity at 100 µM came to 9%.

`O=C(Nc1cccc(CN2CCCC2)c1)C1CCCN(C(=O)c2cc(C(F)(F)F)cc(C(F)(F)F)c2)C1` (centres undefined): the cytotoxicity at 100 µM in series [3] is 51%.

Consider `O=C(Nc1ccc(Cl)cc1)C1CCCN(C(=O)c2cc(C(F)(F)F)cc(C(F)(F)F)c2)C1` (centres undefined), for which inhibition in the series with PC-3 [1] was half-maximal at 17 µM (IC50). Also, testing at 10 µM with PC-3 [2] gave an inhibition of 22%. In addition, the cytotoxicity at 100 µM in series [3] amounted to 14%. For the same compound, in series [4], the solubility kinetic was 4.5 µg/mL (≈ 9.4 µM).

Turning to `O=C(CCNC(=O)c1cc(C(F)(F)F)cc(C(F)(F)F)c1)Nc1ccc(Cl)cc1`, in the series with PC-3 [2], the inhibition at 10 µM was below 10%. Besides, the solubility kinetic in series [4] was found to be 2.21 µg/mL (≈ 5.04 µM).

Regarding `C[C@@H](N)[C@H]1CC[C@H](C(=O)Nc2ccncc2)CC1` [Y-27632], the IC50 in the series on PC-3 [1] came to 28 µM.
